This excerpt belongs to a sample that is enriched for hits.
MPTP inh – blocks calcium-induced mitochondrial swelling. isolated mouse mitochondria, Ca2+ swelling absorbance, 30 min. inhibition, % at 10 µM. hit rate 1.4% among 360,000;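 active = inhibition of 50% or more, scaled per plate between neutral and stimulator controls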
Hep lipid drop – modulators of hepatic lipid droplet formation; AML12 mouse hepatocytes, oleate lipid droplets, BODIPY imaging; inhibition, % at 6.5 µM; hit rate 0.4% among 240,000;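 active = lipid droplet intensity inhibited by at least 50%, with more than 500 cells counted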
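Material: mouse AML12 hepatocyte cell line, fixed after treatment; Timing: compound with oleate, overnight; Technique: high-content imaging of BODIPY-stained droplets and DAPI nuclei; Probe or stimulus: oleate, 100 µM final; Dosing: compound at 6.5 µM only.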
L major viab – Leishmania major promastigote growth inhibition; Leishmania major promastigotes, resazurin fluorescence viability; inhibition, % at 10 µM; hit rate 9% among 200,000; AID 1063; in the data active = inhibition above about 50%;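 also: promastigotes grown with compound for 44 hours at 28 °C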
DTT redox prof – compounds producing H2O2 with reducing agent – biochemical, NIH compound library profiling, artefact control for MLSCN library redox annotation, primary screen. DTT-dependent redox cycling H2O2, phenol red/HRP absorbance; 100% = 100 µM peroxide control, 0% = buffer. activation, % at 10 µM. hit rate 0.03% among 200,000. AID 878;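 active = activation of at least 50% relative to the plate's high and low controls in the primary single-dose screen; inactive = activation below 50%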;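 also: compound incubated with DTT at 0.8 mM final as the reducing agent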
T cruzi repl – blocks replication of Trypanosoma cruzi; T. cruzi beta-gal in NIH3T3, luminescence, 90 h; inhibition, % (no concentration beside the values); hit rate 1.4% among 300,000; AID 1885;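 active = mean inhibition across valid replicates above about 55%, limit read from the data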;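 also: signal also drops with host cell toxicity which is not excluded here; higher percent means less beta-gal luminescence so fewer parasites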
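Assay system: NIH/3T3 fibroblasts plus reporter T. cruzi. Amount: NIH/3T3 cells, 5,000 per well. Buffer or medium: DMEM, 2% fetal bovine serum. Doses: compound pinned at 50 nL/well, DMSO. Schedule: ≥90 h infection period, 3 h prior cell attachment. Signal: luminescent β-galactosidase signal after 60 min lysis. Read-out: parasite load inhibition, %.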
Rh123 counter – Rhodamine 123 counter-screen of mitochondrial pore hits; shares compounds with MPTP inh; isolated mitochondria, membrane potential, Rhodamine 123 fluorescence; inhibition, % at 10 µM; hit rate 78% among 5,000; in the data active = inhibition above about 22%
MPTP swell DR – dose response confirmation of mitochondrial permeability transition pore inhibitors. IC50, µM. shares compounds with MPTP inh. isolated mitochondria swelling, absorbance. hit rate 58% among 780; in the data active = IC50 below about 20 µM
MPTP cs DR – counter-screen for mitochondrial permeability transition pore inhibitors, dose response. shares compounds with MPTP inh. IC50, µM. hit rate 49% among 780. isolated mitochondria counterscreen, fluorescence read-out; in the data active = IC50 below about 80 µM
Of the large screens only hits and unclear results are named; the others gave an inactive call (follow-up assays come after a bar, where shown).

COc1ccc(-c2cc3nc4c(c(N5CCC6(CC5)OCCO6)n3n2)CCC4)cc1	none
O=C(Nc1cc(Cl)cc(Cl)c1)C(c1ccccc1)N1CCCCC1 (stereo not drawn)	MPTP inh 83 | Rh123 counter 98
CC(NC(=O)CN1C(=O)NC2(CCCCC2)C1=O)c1ccc(S(N)(=O)=O)cc1 (stereo not drawn)	none (no result: Hep lipid drop, L major viab, DTT redox prof, T cruzi repl)
FC(F)Oc1ccc(NC(=S)NCc2ccccc2)cc1Cl	MPTP inh 100 | Rh123 counter 82
CCn1nccc1C(=O)Nc1cc(Cl)cc(Cl)c1	MPTP inh 66 | Rh123 counter 75
Cc1cc(/C=C2\SC(=S)N(C)C2=O)c(C)n1-c1ccccc1O	MPTP inh 92 (no result: Hep lipid drop, L major viab, DTT redox prof) | Rh123 counter 67
O=C(c1cc2ccccc2o1)N1CCN(S(=O)(=O)c2ccccc2)CC1	none (no result: Hep lipid drop, L major viab, DTT redox prof, T cruzi repl)
CC1CCCCN1C(=O)COC(=O)c1ccc(=O)n(Cc2ccccc2)n1 (stereo not drawn)	none (no result: Hep lipid drop, L major viab, DTT redox prof)
O=C(c1cc2cc(F)ccc2[nH]1)N1CCN(C(=O)c2ccco2)CC1	none (no result: L major viab, DTT redox prof)
Cc1ccc(S(=O)(=O)N2CCN(C(=O)COC(=O)c3cnc(C)cn3)CC2)c(C)c1	none (no result: Hep lipid drop, L major viab, DTT redox prof)
CCN(CC)S(=O)(=O)c1cccc(C(=O)N[C@H](C(=O)Nc2nc3ccc(F)cc3s2)C(C)C)c1	MPTP inh 55 | Rh123 counter 72
COc1ccc(-c2cn3c(C)c(C(=O)Nc4cccc(NC(C)=O)c4)sc3n2)cc1	MPTP inh 80 (no result: Hep lipid drop) | Rh123 counter 23
Cc1ccnc(NS(=O)(=O)c2ccc(NC(=O)c3snnc3C)cc2)n1	none (no result: L major viab, DTT redox prof)
Cc1cc(C)cc(OCC(O)CN2CCC(CN3C(=O)c4cccc5cccc(c45)C3=O)CC2)c1 (stereo not drawn)	MPTP inh 98, T cruzi repl 57 (no result: Hep lipid drop, L major viab, DTT redox prof) | Rh123 counter 100
N=c1n(Cc2ccc(Cl)cc2)c2ccccc2n1CC(O)COc1ccccc1 (stereo not drawn)	MPTP inh 78, L major viab 100 | Rh123 counter 27
O=C(Nc1ccc(Cl)cc1)Nc1ccccc1Sc1ncc([N+](=O)[O-])s1	MPTP inh 86 (no result: L major viab, DTT redox prof) | Rh123 counter 73
CN(CC(=O)Nc1ccccc1Cl)C(=O)C1CCN(C(=O)c2ccc(F)cc2)CC1	none (no result: Hep lipid drop, L major viab, DTT redox prof, T cruzi repl)
N=c1n(CC(=O)c2ccc([N+](=O)[O-])cc2)c2ccccc2n1Cc1ccc(Cl)cc1	MPTP inh 88, L major viab 100 | Rh123 counter inactive
CCNC(=S)Nc1scc(-c2ccccc2)c1C(=O)OCC	none
CCOC(=O)Nc1sc2c(c1C(N)=O)CCC(C)C2 (stereo not drawn)	none
CN(C)CCNc1ncnc2c1ncn2[C@H]1CN(Cc2ccc3c(c2)OCO3)C[C@@H](CO)O1	none (no result: Hep lipid drop, L major viab, DTT redox prof, T cruzi repl)
CCSC1=N/C(=C\c2ccc(C(=O)O)cc2)C(=O)S1	none (no result: Hep lipid drop)
O=S(=O)(Nc1nc2ccccc2s1)c1ccc(Cl)nc1	none (no result: L major viab, DTT redox prof)
COc1cc(/C=N/NC(=O)c2cccc(NC(=O)c3ccccc3)c2)ccc1O	none (no result: L major viab, DTT redox prof)
CN1CCN(CC(=O)N2c3ccccc3C(C)(c3ccc(Cl)cc3)CC2(C)C)CC1 (stereo not drawn)	MPTP inh 75 | Rh123 counter inactive | MPTP swell DR 19 | MPTP cs DR inactive
Cc1cccc(C(=O)NC(=S)NNC(=O)COc2c(C)cccc2C)c1	MPTP inh 87 | Rh123 counter inactive | MPTP swell DR 6.7 | MPTP cs DR 39
Cc1c(NC(=O)Nc2ccc(Cl)c(Cl)c2)c(=O)n(-c2ccccc2)n1C	MPTP inh 90 (no result: T cruzi repl) | Rh123 counter 90
O=C(Nc1cc(-c2ccccc2)nn1C1CCCCC1)c1ccc(Cl)cc1	MPTP inh 64 (no result: Hep lipid drop, L major viab, DTT redox prof, T cruzi repl) | Rh123 counter 97
Cc1ccccc1S(=O)Cc1ccc(C(=O)NCCN2CCOCC2)o1 (stereo not drawn)	none (no result: L major viab, DTT redox prof)
O=[N+]([O-])c1cccc(-c2nc(N3CCOCC3)c3ccccc3n2)c1	none (no result: MPTP inh, T cruzi repl)
CCOCCn1c(-c2ccc(OC)cc2)nc2ccccc21	none (no result: Hep lipid drop)
CCN(CC1CCCO1)C(=O)CCc1nnc(CCc2ccccc2OC)o1 (stereo not drawn)	none (no result: L major viab, DTT redox prof)
Cc1ccc(S(=O)(=O)N(C)C)cc1NC(=S)NC(=O)C12CC3CC(CC(C3)C1)C2	MPTP inh 60 | Rh123 counter 35
CC(NC(=O)c1ccc2c(c1)OCO2)C(c1cccs1)N1CCN(c2ccccc2)CC1 (stereo not drawn)	none (no result: L major viab, DTT redox prof)
CC1(C)CC(c2nc(-c3ccc(Cl)cc3)cs2)CCS1 (stereo not drawn)	MPTP inh 78 (no result: Hep lipid drop) | Rh123 counter inactive | MPTP swell DR inactive | MPTP cs DR 58
CCSc1nnc(NC(=O)c2cccc(S(=O)(=O)N(C)c3ccc(C)cc3)c2)s1	MPTP inh 72 | Rh123 counter 73
O=C(Nc1ccc(Br)cc1)c1ccc(F)c(S(=O)(=O)NCc2cccs2)c1	MPTP inh 97 | Rh123 counter 94
O=C1NC(c2cc(Cl)cc([N+](=O)[O-])c2O)Nc2ccccc21 (stereo not drawn)	MPTP inh 88 (no result: L major viab, DTT redox prof) | Rh123 counter inactive | MPTP swell DR inactive | MPTP cs DR 11
Cc1nc2ccccc2cc1OCc1ccc(Cl)cc1	MPTP inh 96 | Rh123 counter 104
COc1cc(C(=O)NCCOc2cc(C)ccc2C(C)C)cc(OC)c1OC	MPTP inh 57 (no result: Hep lipid drop, L major viab, DTT redox prof) | Rh123 counter 64
O=C(CSc1nc2ccccc2[nH]1)Nc1ccc(F)cc1	none (no result: Hep lipid drop)
CC1CCN(c2ccc3c(c2)S(=O)(=O)c2cccc(C(=O)NC4CCCCC4)c2C3=O)CC1	none (no result: Hep lipid drop, L major viab, DTT redox prof, T cruzi repl)
CCOC(=O)C1CCN(C(=O)Nc2cc(Cl)cc(Cl)c2)CC1	MPTP inh 78 (no result: L major viab, DTT redox prof) | Rh123 counter 92
CCc1ccc(O)c(CNCCNCc2cc(CC)ccc2O)c1	MPTP inh 95.4 (no result: Hep lipid drop, L major viab, DTT redox prof) | Rh123 counter inactive
CCN(CC)S(=O)(=O)c1ccc(C(=O)NCC(c2ccc(OC)cc2)N2CCOCC2)cc1 (stereo not drawn)	none
Cc1ccc(S(=O)(=O)N(C)C)cc1NC(=S)NC12CC3CC(CC(C3)C1)C2	MPTP inh 65, L major viab 78 | Rh123 counter 84
CCN=C1S/C(=C\c2cc(OCC)c(O)cc2Br)C(=O)N1CC	MPTP inh 67 | Rh123 counter 71
CCOc1cc(NC(=S)NCC2CCCO2)c(OCC)cc1NC(=O)CC(C)C (stereo not drawn)	none
COc1ccc(Nc2nc(NN)nc(Nc3ccc(OC)cc3)n2)cc1	none (no result: L major viab, DTT redox prof)
CCN(CC)S(=O)(=O)c1cc(C(=O)OCC(=O)c2ccc3c(c2)NC(=O)CO3)ccc1Cl	MPTP inh 85 | Rh123 counter 59
O=C(NCCOc1ccccc1)c1cc(C(=O)NCCOc2ccccc2)cc([N+](=O)[O-])c1	MPTP inh 56, L major viab 98, T cruzi repl 68 (no result: Hep lipid drop) | Rh123 counter 93
O=C(c1ccc2c(=O)n(Cc3ccccc3Cl)c(=S)[nH]c2c1)N1CCCC1	none (no result: L major viab, DTT redox prof)
O=C(Nc1ccc(F)cc1)C(Sc1nc2ccccc2[nH]1)c1ccccc1 (stereo not drawn)	MPTP inh 97 | Rh123 counter 87
C=CCn1c(=O)[nH]c2cc(C(=O)N3CC=C(c4ccccc4)CC3)ccc2c1=O	none
Cc1ccc(NC(=O)c2ccco2)c(NC(=O)C2CCCO2)c1 (stereo not drawn)	none
CCN(CC)S(=O)(=O)c1cccc(NC(=O)CNc2cccc(S(=O)(=O)N3CCOCC3)c2)c1	MPTP inh 72 (no result: Hep lipid drop, L major viab, DTT redox prof) | Rh123 counter 97
Oc1cccc2c(NC(=S)Nc3ccc(OC(F)F)cc3)cccc12	MPTP inh 62 | Rh123 counter 80
COc1ccc(Br)c(Cn2c(C)c(C(=O)NCCC#N)sc2=O)c1	none (no result: Hep lipid drop, L major viab, DTT redox prof, T cruzi repl)
CCN(CC)CCCN=Cc1c(O)n(-c2c(C)cccc2C)c(=O)c2ccccc12	none (no result: L major viab, DTT redox prof)
O=C(NC[C@@H]1CC[C@@H](Cc2ccc(-c3ccccc3)cc2)O1)Nc1ccc(Br)cc1	MPTP inh 60 (no result: Hep lipid drop, L major viab, DTT redox prof, T cruzi repl) | Rh123 counter 96

Screening data: PubChem, several laboratories
